# PAD4 FP inh: blocks human protein arginine deiminase 4 | Q9UM07 | recombinant PAD4, RCA probe fluorescence polarization | inhibition, % at 6.36 µM | actives 0.41% (n = 330,000) | AID 485272;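 active means percent inhibition above a cutoff equal to the mean of all tested compounds plus 3 SD, cut at about 15% in these data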;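 further: 0% = PAD4 with RCA probe and DMSO and 100% = probe without PAD4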
# TDP2 absorb: TDP2 (human) inhibition, absorbance primary screen; O95551; recombinant TDP2, T5PNP hydrolysis, p-nitrophenol absorbance 415 nm; inhibition, % at 12.8 µM; actives 0.34% (n = 370,000); AID 720702;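 active means inhibition above the mean of all tested compounds plus 3 SD, set per campaign, cut at about 25% in these data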;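 further: 0% = DMSO with enzyme and 100% = buffer with substrate but no TDP2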
#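 System: recombinant human TDP2 / Amount: 120 nM TDP2 per well / Also added: 5 mM T5PNP chromogenic substrate / Doses: 12.8 µM single point, 1% DMSO / Incubation: 2 h at 37 °C / Detection: p-Nitrophenol epi absorbance / Evaluation: % inhibition relative to enzyme-containing and enzyme-free wells / Repeats: singlicate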
# PRMT1 FP inh: blocks human protein arginine methyltransferase 1; actives 1.3% (n = 370,000); recombinant PRMT1, activity-based probe fluorescence polarization; inhibition, % at 2.79 µM; AID 652257; Q99873;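 active means inhibition above about 21% made by adding two undisclosed values, limit read from the data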
# Apaf-1 inh: human Apaf-1 inhibition | O14727 | reconstituted apoptosome caspase-3 activity, DEVD-Rh110 fluorescence | inhibition, % at 20 µM | actives 0.71% (n = 330,000); active means inhibition of at least 40% at 20 µM;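 further: plate controls were DMSO wells for no effect and DEVD-CHO caspase inhibitor wells for full effect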
#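 System – cell-free apoptosome with Apaf-1, procaspase-3 and caspase-9 · Buffer or medium – pH 7.5 Hepes buffer with CHAPS, BSA, DTT · Also added – cytochrome c with DEVD-Rh110 · Times – 30 min compound preincubation, 50 min activation, room temperature · Technique – Rh110 fluorescence intensity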
# GSTO1 counter: blocks human GSTO1 in RBBP9 counter-screen; actives 1.1% (n = 300,000); recombinant GSTO1, activity-based probe fluorescence polarization; inhibition, % at 5.96 µM; P78417;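 active means inhibition above the campaign mean inhibition plus 3 SD, cut at about 35% in these data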;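 further: 0% = GSTO1-1 with DMSO and 100% = wells lacking GSTO1-1 enzyme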
# Target sequence (P78417 whole entry, looked up): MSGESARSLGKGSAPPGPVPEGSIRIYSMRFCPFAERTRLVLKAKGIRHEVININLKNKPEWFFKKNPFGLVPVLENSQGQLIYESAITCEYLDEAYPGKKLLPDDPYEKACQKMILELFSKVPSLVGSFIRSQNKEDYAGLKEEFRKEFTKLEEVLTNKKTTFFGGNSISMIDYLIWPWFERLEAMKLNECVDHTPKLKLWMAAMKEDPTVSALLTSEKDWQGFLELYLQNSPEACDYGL
# TDP2 inh conf: confirmation of human TDP2 inhibitors. shares compounds with TDP2 absorb. actives 22% (n = 1,100). AID 743263. recombinant human TDP2, absorbance read-out. inhibition, % at 12.8 µM; in the data active means inhibition above about 25%;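 further: 0% = vehicle with enzyme and 100% = no enzyme buffer only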
# Active calls of the source: *; x = no result given. Rows were chosen to be rich in hits. Some 2.6% of all compounds tested hit in one or more screens of this group.
SMILES,PAD4 FP inh,TDP2 absorb,PRMT1 FP inh,Apaf-1 inh,GSTO1 counter,TDP2 inh conf
COC(=O)C1CN(C2CCCC2)CCS(=O)(=O)N1Cc1ccc(C(F)(F)F)cc1 (centres undefined),x,1,-2,x,x,x
Cc1cc(C(F)(F)F)nn1CC(=O)NCc1ccco1,-3,31*,0,-15,-10,4
CC1(C)CC(=O)C(C=Nc2ccc3c(c2)OCO3)=C(O)C1,-1,-9,0,-8,-10,x
O=C(CC(Nc1ccccc1)C(=O)O)c1ccccc1 (centres undefined),-1,-11,12,-1,6,x
CCC1CCCCN1C(=O)CNCC1CCCO1 (centres undefined),5,33*,-3,-34,4,7
O=C(c1ccc(Cl)cc1)C1CCN(CC(=O)N2CCCCC2)CC1,1,-3,-1,10,3,x
Cc1c(Br)c(O)c(Br)c2sc(=O)oc12,-1,42*,80*,19,74*,16
Nn1cnnc1N/N=C/c1ccc(Cl)cc1Cl,x,73*,5,2,x,-7
Nc1cc2nn(-c3ccccc3)nc2cc1Cl,x,70*,6,x,x,47*
CCOc1ccc(NC2=C(OC)C(=O)c3ccccc3C2=O)cc1,-14,26*,4,29,40*,22
CC(C)(C)C(=O)OC12CCCN(C1)/C(=C/c1cccnc1)C2 (centres undefined),x,-6,-4,x,x,x
COc1cc(C(=O)N2CCN(C3CCCCC3)CC2)cc(OC)c1OC,-1,25*,-3,2,-3,6
O=C(c1ccco1)N1CCN(CCCCOc2ccc(F)cc2)CC1,-2,6,0,4,2,x
COCCNC(=S)N(C)[C@H]1C[C@H]2c3[nH]c4c(-c5ccc6c(c5)OCO6)cccc4c3CCN2C[C@H]1[C@H](C)O,x,1,3,x,x,x
c1ccc(OCCN2CCOCC2)cc1,0,31*,1,0,-5,7
COC(=O)[C@@]12C[C@@H](CC(=O)NCc3ccc(OC)c(OC)c3)C(=O)N(Cc3cccc4ccccc34)C1=CCC(C)(C)C2,x,4,2,x,x,x
Cc1[nH]n(-c2ccccc2)c(=O)c1/C=N/N(c1ccccc1)c1ccccc1,-7,40*,10,12,-15,-3
COc1ccc2nc(SCC(=O)NCc3ccccc3)[nH]c2c1,x,60*,2,-1,x,-2
CSc1ncccc1C(=O)OCC(=O)Nc1cccc(S(=O)(=O)N2CCOCC2)c1,4,1,-5,7,x,x
CC(=O)Oc1c(/C=C(\C#N)C(N)=O)[nH]c2ccccc12,x,32*,19,x,x,-1
O=C(Cc1nnc(NC(=O)c2ccccc2)s1)N/N=C/c1cccc(O)c1,0,0,0,4,-15,x
COCc1cc(N2CCN(C(=O)OC(C)(C)C)C[C@@H]2C)ccc1N1CCN(Cc2ccccc2)[C@@H](C)C1,x,1,2,x,x,x
COC(=O)CCC(=O)OC1(C)C(=O)C=C2C=C(C3CC3)N(Cc3ccccc3)C=C2C1=O (centres undefined),-8,26*,6,42*,21,7
Cc1[nH][nH]c(=O)c1C(c1c(C)[nH][nH]c1=O)c1cn(Cc2ccccc2Cl)c2ccccc12,x,55*,7,x,x,34*
O=C(O)c1ccc(-n2nc(-c3ccccc3O)nc2-c2ccccc2O)cc1,x,-2,0,x,x,x
COC(=O)Nc1ccc2c(c1)OCO2,-3,1,2,1,4,x
COc1ccccc1C(=O)COC(=O)C(CCSC)NC(=O)COc1ccccc1 (centres undefined),0,25*,-3,17,14,1
Cc1ccccc1CN1CCN(C(=O)c2ccc(F)cc2)CC1,x,29*,2,-4,x,11
Cc1ccccc1CN1CCN(C(=O)c2ccco2)CC1,-2,28*,1,-2,-2,6

# Screening results deposited in PubChem BioAssay by several laboratories.
